From ChEMBL document CHEMBL5303300, “EUbOPEN Chemogenomics Library - Multiplex” (2023)
Values joined by “and” are separate entries in the source; they are usually repeats but may differ in a detail not shown here. Identical values can stand only once.

Tested on: HEK-293T
Assay: Multiplex assay against HEK293T
Type: toxicity, cell-based
Settings: human, number of replicates 2
Method in brief: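 Live cells were stained at seeding with Hoechst33342, BioTracker Green Microtubule Cytoskeleton Dye, MitoTracker Red and Annexin V Alexa Fluor 680, then imaged on a CQ1 microscope at 37°C and 5% CO2 after compound addition. CellPathfinder machine-learning gating split cells into Hoechst high-intensity objects or normal cells. Normal cells were split into healthy, pyknosed or fragmented nuclei, and pyknosed cells into mitotic or apoptotic. Tubulin, mitochondrial-mass and membrane-permeability phenotypes are per cents of healthy-nucleus cells.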

[1] = 12 h, 1 µM, compound concentration 1 uM
[2] = 12 h, 10 µM, compound concentration 10 uM
[3] = 24 h, 1 µM, compound concentration 1 uM
[4] = 24 h, 10 µM, compound concentration 10 uM
[5] = 48 h, 1 µM, compound concentration 1 uM
[6] = 48 h, 10 µM, compound concentration 10 uM

For CC(C)N(CCCCOCC(=O)NS(C)(=O)=O)c1cnc(-c2ccccc2)c(-c2ccccc2)n1 [SELEXIPAG], the “Population Apoptotic (%)” value [1] was 50% and 55%, the “Population Fragmented Nuclei (%)” value [1] was 3% and 4% and the “Population Healthy Nuclei (%)” value [1] was 81% and 80%. The “Population Hoechst High Intensity Objects (%)” value [1] was 8% and 6%, the “Population Membrane Permeable-Phenotype (%)” value [1] was 2% and the “Population Mitochondria Different-Phenotype (%)” value [1] was 17% and 14%. For the same compound, the “Population Mitotic Cells (%)” value [1] was 49% and 44%, the “Population Normal (%)” value [1] was 91% and 93% and the “Population Pyknosed Nuclei (%)” value [1] was 14% and 15%. The “Population Tubulin-Different-Phenotype (%)” value [1] was 52% and 41%, the “Total Cell Count” value [1] was 669 and 660 and the “Population Apoptotic (%)” value [2] was 58% and 64%. The “Population Fragmented Nuclei (%)” value [2] was 5% and 6%, the “Population Healthy Nuclei (%)” value [2] was 80% and 81% and the “Population Hoechst High Intensity Objects (%)” value [2] was 9% and 10%. For the same compound, the “Population Membrane Permeable-Phenotype (%)” value [2] was 1% and 0%, the “Population Mitochondria Different-Phenotype (%)” value [2] was 14% and 15% and the “Population Mitotic Cells (%)” value [2] was 41% and 35%. The “Population Normal (%)” value [2] was 90% and 89%, the “Population Pyknosed Nuclei (%)” value [2] was 14% and 11% and the “Population Tubulin-Different-Phenotype (%)” value [2] was 51% and 44%. For the same compound, the “Total Cell Count” value [2] was 616 and 713, the “Population Apoptotic (%)” value [3] was 46% and 55% and the “Population Fragmented Nuclei (%)” value [3] was 6% and 7%. For the same compound, the “Population Healthy Nuclei (%)” value [3] was 83% and 81%, the “Population Hoechst High Intensity Objects (%)” value [3] was 7% and 8% and the “Population Membrane Permeable-Phenotype (%)” value [3] was 2% and 1%. The “Population Mitochondria Different-Phenotype (%)” value [3] was 4% and 3%, the “Population Mitotic Cells (%)” value [3] was 53% and 45% and the “Population Normal (%)” value [3] was 92% and 91%. The “Population Pyknosed Nuclei (%)” value [3] was 9% and 11%, the “Population Tubulin-Different-Phenotype (%)” value [3] was 27% and 22% and the “Total Cell Count” value [3] was 1034 and 989. For the same compound, the “Population Apoptotic (%)” value [4] was 50% and 54%, the “Population Fragmented Nuclei (%)” value [4] was 13% and 7% and the “Population Healthy Nuclei (%)” value [4] was 77% and 82%. For the same compound, the “Population Hoechst High Intensity Objects (%)” value [4] was 10% and 9%, the “Population Membrane Permeable-Phenotype (%)” value [4] was 2% and 1% and the “Population Mitochondria Different-Phenotype (%)” value [4] was 2% and 5%. For the same compound, the “Population Mitotic Cells (%)” value [4] was 50% and 45%, the “Population Normal (%)” value [4] was 89% and 90% and the “Population Pyknosed Nuclei (%)” value [4] was 8% and 9%. For the same compound, the “Population Tubulin-Different-Phenotype (%)” value [4] was 13% and 24%, the “Total Cell Count” value [4] was 1214 and 906 and the “Population Apoptotic (%)” value [5] was 13% and 14%. The “Population Fragmented Nuclei (%)” value [5] was 12% and 10%, the “Population Healthy Nuclei (%)” value [5] was 83% and 86% and the “Population Hoechst High Intensity Objects (%)” value [5] was 8%. For the same compound, the “Population Membrane Permeable-Phenotype (%)” value [5] was 4% and 5%, the “Population Mitochondria Different-Phenotype (%)” value [5] was 0% and the “Population Mitotic Cells (%)” value [5] was 86% and 85%. For the same compound, the “Population Normal (%)” value [5] was 91%, the “Population Pyknosed Nuclei (%)” value [5] was 3% and the “Population Tubulin-Different-Phenotype (%)” value [5] was 7%. The “Total Cell Count” value [5] was 2736 and 2374, the “Population Apoptotic (%)” value [6] was 25% and 19% and the “Population Fragmented Nuclei (%)” value [6] was 25% and 22%. The “Population Healthy Nuclei (%)” value [6] was 71% and 75%, the “Population Hoechst High Intensity Objects (%)” value [6] was 9% and the “Population Membrane Permeable-Phenotype (%)” value [6] was 5% and 7%. For the same compound, the “Population Mitochondria Different-Phenotype (%)” value [6] was 0%, the “Population Mitotic Cells (%)” value [6] was 74% and 80% and the “Population Normal (%)” value [6] was 90%. The “Population Pyknosed Nuclei (%)” value [6] was 2%, the “Population Tubulin-Different-Phenotype (%)” value [6] was 8% and 13% and the “Total Cell Count” value [6] was 3157 and 2195.

In the case of Cc1cccc(S(=O)(=O)N(C)[C@H](C)CCN2CCC(C)CC2)c1.Cl, the “Population Apoptotic (%)” value [1] is reported as 51% and 50%, the “Population Fragmented Nuclei (%)” value [1] is reported as 4% and 1% and the “Population Healthy Nuclei (%)” value [1] is reported as 81% and 80%. For the same compound, the “Population Hoechst High Intensity Objects (%)” value [1] was 5% and 6%, the “Population Membrane Permeable-Phenotype (%)” value [1] was 4% and 6% and the “Population Mitochondria Different-Phenotype (%)” value [1] was 16%. For the same compound, the “Population Mitotic Cells (%)” value [1] was 48% and 50%, the “Population Normal (%)” value [1] was 94% and 93% and the “Population Pyknosed Nuclei (%)” value [1] was 13% and 17%. For the same compound, the “Population Tubulin-Different-Phenotype (%)” value [1] was 61% and 51%, the “Total Cell Count” value [1] was 635 and 449 and the “Population Apoptotic (%)” value [2] was 52% and 62%. For the same compound, the “Population Fragmented Nuclei (%)” value [2] was 4% and 3%, the “Population Healthy Nuclei (%)” value [2] was 81% and 74% and the “Population Hoechst High Intensity Objects (%)” value [2] was 7% and 9%. For the same compound, the “Population Membrane Permeable-Phenotype (%)” value [2] was 3% and 4%, the “Population Mitochondria Different-Phenotype (%)” value [2] was 24% and 29% and the “Population Mitotic Cells (%)” value [2] was 47% and 37%. For the same compound, the “Population Normal (%)” value [2] was 92% and 90%, the “Population Pyknosed Nuclei (%)” value [2] was 14% and 22% and the “Population Tubulin-Different-Phenotype (%)” value [2] was 70% and 65%. For the same compound, the “Total Cell Count” value [2] was 550 and 400, the “Population Apoptotic (%)” value [3] was 45% and 63% and the “Population Fragmented Nuclei (%)” value [3] was 6% and 2%. For the same compound, the “Population Healthy Nuclei (%)” value [3] was 85% and 82%, the “Population Hoechst High Intensity Objects (%)” value [3] was 6% and 9% and the “Population Membrane Permeable-Phenotype (%)” value [3] was 4%. The “Population Mitochondria Different-Phenotype (%)” value [3] was 7% and 10%, the “Population Mitotic Cells (%)” value [3] was 54% and 36% and the “Population Normal (%)” value [3] was 93% and 90%. For the same compound, the “Population Pyknosed Nuclei (%)” value [3] was 8% and 15%, the “Population Tubulin-Different-Phenotype (%)” value [3] was 36% and 37% and the “Total Cell Count” value [3] was 943 and 563. The “Population Apoptotic (%)” value [4] was 64% and 54%, the “Population Fragmented Nuclei (%)” value [4] was 4% and 3% and the “Population Healthy Nuclei (%)” value [4] was 79% and 83%. The “Population Hoechst High Intensity Objects (%)” value [4] was 9% and 6%, the “Population Membrane Permeable-Phenotype (%)” value [4] was 4% and 3% and the “Population Mitochondria Different-Phenotype (%)” value [4] was 15% and 9%. The “Population Mitotic Cells (%)” value [4] was 35% and 45%, the “Population Normal (%)” value [4] was 90% and 93% and the “Population Pyknosed Nuclei (%)” value [4] was 16% and 12%. The “Population Tubulin-Different-Phenotype (%)” value [4] was 50% and 49%, the “Total Cell Count” value [4] was 552 and 801 and the “Population Apoptotic (%)” value [5] was 15% and 36%. The “Population Fragmented Nuclei (%)” value [5] was 10% and 7%, the “Population Healthy Nuclei (%)” value [5] was 84% and 86% and the “Population Hoechst High Intensity Objects (%)” value [5] was 8% and 6%. The “Population Membrane Permeable-Phenotype (%)” value [5] was 5% and 3%, the “Population Mitochondria Different-Phenotype (%)” value [5] was 0% and 3% and the “Population Mitotic Cells (%)” value [5] was 85% and 63%. The “Population Normal (%)” value [5] was 91% and 93%, the “Population Pyknosed Nuclei (%)” value [5] was 4% and 5% and the “Population Tubulin-Different-Phenotype (%)” value [5] was 16% and 20%. The “Total Cell Count” value [5] was 2361 and 1220, the “Population Apoptotic (%)” value [6] was 39% and 41% and the “Population Fragmented Nuclei (%)” value [6] was 11% and 10%. For the same compound, the “Population Healthy Nuclei (%)” value [6] was 83%, the “Population Hoechst High Intensity Objects (%)” value [6] was 9% and 8% and the “Population Membrane Permeable-Phenotype (%)” value [6] was 7%. The “Population Mitochondria Different-Phenotype (%)” value [6] was 1% and 3%, the “Population Mitotic Cells (%)” value [6] was 60% and 58% and the “Population Normal (%)” value [6] was 90% and 91%. The “Population Pyknosed Nuclei (%)” value [6] was 5%, the “Population Tubulin-Different-Phenotype (%)” value [6] was 27% and the “Total Cell Count” value [6] was 1730 and 1106.
